# NF-kB neuron act – activators of NF-kB expression in neurons, primary screen, cell-based, HTS. AID 1239, 2008. human neuronal cells, NF-kB reporter expression; hits give high values. fold change at 12.5 µM. hit rate 1.6% among 190,000; in the data active = fold change above about 3.3
# APP 5'UTR act – activators of APP 5'UTR luciferase reporter, primary screen, SH-SY5Y cells. hit rate 1% among 190,000. activation, % at 2 µM. SH-SY5Y APP 5'UTR luciferase reporter, luminescence; zero percent = DMSO vehicle wells;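 active = activation above a set limit, based on mean plus 3 SD of controls, cut at about 140% in these data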
# STAT1 activator – STAT1 signaling activators, primary screen, cell-based, HTS, luciferase reporter. hit rate 2.6% among 200,000. AID 932, 2007. NIH 3T3 STAT1-luciferase reporter, IFN-gamma, luminescence; 100% = IFN-gamma alone, no compound. activation (% of control), % at 5.5 µM;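 active = activation above the screen-wide mean activation plus 3 SD, cut at about 130% in these data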;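 note: raw ratio to IFN-gamma control signal so 100% means no change and 0% no light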
# FLuc stim CS – FLuc activators, initial screening, artefact control for FLuc-dependent activation tests, biochemical, ATPlite luminescence | Luciferin 4-monooxygenase (Photinus pyralis), P08659 | ATPlite luciferase biochemical, 10 min; 0 = ATP-free wells, 1 = DMSO control | activation factor at 10 µM | 200,000 tested, under 10 active | AID 1027, 2008;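 active = luciferase activation factor, scaled between plate controls, of at least 2 with compound at 10 µM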
# Target sequence (P08659 whole entry, looked up): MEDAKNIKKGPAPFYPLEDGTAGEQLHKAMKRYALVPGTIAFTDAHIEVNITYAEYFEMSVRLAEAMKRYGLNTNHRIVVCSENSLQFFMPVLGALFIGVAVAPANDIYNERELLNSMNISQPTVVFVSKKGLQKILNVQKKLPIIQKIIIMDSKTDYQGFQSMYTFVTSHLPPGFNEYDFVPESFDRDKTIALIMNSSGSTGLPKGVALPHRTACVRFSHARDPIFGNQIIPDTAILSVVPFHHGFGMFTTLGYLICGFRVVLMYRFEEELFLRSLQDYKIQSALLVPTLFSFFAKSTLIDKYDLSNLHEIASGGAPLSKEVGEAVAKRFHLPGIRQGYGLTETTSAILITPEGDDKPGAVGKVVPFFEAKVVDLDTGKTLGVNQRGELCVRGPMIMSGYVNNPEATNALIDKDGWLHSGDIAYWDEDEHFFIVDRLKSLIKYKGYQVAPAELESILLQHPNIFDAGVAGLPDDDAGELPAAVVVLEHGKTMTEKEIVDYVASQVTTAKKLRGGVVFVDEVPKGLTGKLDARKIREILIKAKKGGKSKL
#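 Assay system – cell-free luciferase reagent · Medium – PBS-based ATP solution · Dosing – test compounds dosed from 2 mM stocks in 100% DMSO · Timing – 10 min, room temperature · Technique – light output (luminescence) · Measure – luminescence gain marking luciferase activators · Controls – No-ATP low control, compound-free enzyme-plus-ATP high control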
# FLuc inhib CS – firefly luciferase enzyme inhibitors, primary screen, artefact control for luciferase-based inhibitor screens, biochemical, luminescence, ATPLite; Luciferin 4-monooxygenase (Photinus pyralis), P08659; 10 min; inhibition, % at 10 µM; hit rate 1.5% among 200,000;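 active = inhibition above about 50% when tested at 10 µM, limit read from the data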
# Pf gamet viab – late stage P. falciparum gametocyte viability inhibitors, primary screen, ATP luminescence, HTS; inhibition, % at 10.9 µM; P. falciparum stage V gametocytes, 24 h; hit rate 0.065% among 150,000;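 active = inhibition above the mean plus 3 SD of compounds within the control limits, set per campaign, cut at about 38% in these data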;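 note: 0% = DMSO wells and 100% = medium only without gametocytes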
# * = called active by the depositor; nt = not tested or not shown. In the library only some 3.5% were active in any assay of this set; here they are far more common.
SMILES,NF-kB neuron act,APP 5'UTR act,STAT1 activator,FLuc stim CS,FLuc inhib CS,Pf gamet viab
CC(=O)c1cccc(NC(=O)COC(=O)[C@@H](NC(=O)OCc2ccccc2)C(C)C)c1,0.92,2.3,93.8,1,1.6,nt
CCOC(=O)CNC(=O)CSc1nnc(NC(=O)c2ccccc2Cl)s1,1.5,17.7,109.6,0.3,68.6*,-6.0
Oc1ccc(N=Cc2ccc(OCc3ccccc3)cc2)cc1,3.16,33.1,142.4*,0.9,12.0,-8.4
CC(=O)Nc1ccc(SCC(=O)c2cc(C)n(-c3ccccc3)c2C)cc1,0.46,98.6,140.9*,0.7,27.3,11.9
COc1ccc(NC(=O)Nc2cccs2)cc1Cl,1.62,74.7,130.2*,0.4,57.9*,-1.8
COc1ccc(Cl)cc1N(CC(=O)N1CCCCCC1)S(C)(=O)=O,nt,nt,nt,nt,nt,12.8
O=C(Cc1cccs1)N/N=C/C=C/c1ccccc1,1.4,33.7,118.2,1,3.8,15.9
COc1cc(SC)ccc1C(=O)Nc1cccc(C)n1,1.01,243.6*,143.8*,0.3,69.5*,3.9
O=C(Cc1ccccc1)Nc1ccc(NC(=O)c2ccco2)nc1,1.9,34.1,136.0*,0.7,33.6,nt
O=C(Nc1ccc2nn(-c3ccccc3)nc2c1)c1ccco1,2.33,81.2,131.7*,0.9,11.6,-34.6
Cc1ccn2cc(-c3cccc(NS(C)(=O)=O)c3)nc2c1,2.77,90.4,127.6,0.4,58.2*,5.6
N#C/C(=C\c1ccc(N2CCCCC2)o1)C(=O)Nc1cccc(Br)c1,1.13,169.5*,159.6*,0.9,11.6,-6.5
COc1ccc(NC(=S)Nc2ccccc2)cc1,nt,nt,nt,nt,nt,11.8
Cc1cccc(OCC(=O)Nc2cccc(-c3nnc(-c4ccccc4)o3)c2)c1C,1.91,15.2,129.6*,1,0.1,nt
Oc1ccc(C=Nc2ccc(N3CCOCC3)cc2)c(O)c1,1.9,-6.9,97.1,0.2,77.8*,nt
Fc1ccc(/C=N/Nc2ncnc3nc[nH]c23)cc1F,1.89,33.0,117.7,0.9,13.6,nt
O=C(Nc1ccccn1)c1ccc([N+](=O)[O-])o1,4.31*,-27.2,94.4,1.1,-5.8,nt
COCCNC(=O)CSc1nc2ccc(N3CCOCC3)cc2c(=O)n1Cc1ccc(OC)cc1,1.87,48.2,121.2,1,-0.6,-11.4
O=C(NCCN1CCOCC1)c1cc(-c2ccc(Cl)cc2)on1,1.66,-13.0,96.4,1.1,-5.3,nt
O=c1oc(-c2ccccc2)nc2sc3c(c12)CCCC3,6.14*,47.9,136.2*,0.6,43.0,nt
O=C(Nc1ccccc1)c1cn(CCBr)cn1,nt,nt,nt,nt,nt,-12.2
CC(C)c1nnc(NC(=O)Cc2ccccc2[N+](=O)[O-])s1,1.13,12.9,103.1,1.1,-6.0,-30.4
C(=N\Nc1nc2ccccc2[nH]1)/c1cccs1,4.14*,137.3*,148.5*,0.3,68.2*,nt
O=C(N/N=C/C(Br)=C/c1ccccc1)c1cccs1,7.5*,146.7*,148.5*,0.5,46.4,1.1
COC(=O)c1c(O)cc(C(C)(C)C)n(-c2ccccc2)c1=O,1.19,4.7,96.7,1.1,-7.8,nt
SMILES,NF-kB neuron act,APP 5'UTR act,STAT1 activator,FLuc stim CS,FLuc inhib CS,Pf gamet viab
N/C(=N\OC(=O)c1ccccc1)c1ccncc1,1.14,38.4,114.9,0.3,65.9*,-6.5
O=C(Nc1nnc(SCC(=O)N2CCCc3ccccc32)s1)c1ccc2ccccc2c1,2.38,55.1,94.4,0.1,92.5*,4.3
Nc1nn(-c2ccccc2)c(N)c1N=Nc1cccc(F)c1,nt,nt,nt,nt,nt,9.4
COc1cc(/C=N/NC(=O)c2ccccn2)cc2c1OCO2,0.93,37.3,129.0*,0.8,24.0,1.2
Cc1ccc(C(=O)/C=C/Nc2ccccc2C(N)=O)cc1,6.74*,174.2*,110.2,0,96.7*,nt
Cc1ccc(N/N=C(\C#N)C(=O)c2ccsc2)cc1,nt,nt,nt,nt,nt,-2.1
Cc1ccc(C(Sc2ccccc2)C(Cn2cncn2)C(=O)c2ccccc2)cc1 (stereo unspecified),1.5,1.8,100.3,1,0.6,nt

# Bioassay records: PubChem BioAssay, several laboratories
